# ChEMBL document CHEMBL3774372, “Design, physico-chemical properties and biological evaluation of some new N-[(phenoxy)alkyl]- and N-{2-[2-(phenoxy)ethoxy]ethyl}aminoalkanols as anticonvulsant agents” (Bioorg Med Chem, 2016)
# Active and inactive are the calls of the source. No cut-off for these calls is given here.
# Key:
# Rattus norvegicus [1] = species: Rattus norvegicus; experiment: Displacement of [35S]dATPalpha S from rat cerebral cortex P2Y receptor at 10^-5 M; type: tissue-based
# Summary of the method: (§1)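 Radioligand binding screen run at a single test concentration of 10^-5 M. Each target used its stated receptor source (human recombinant CHO or HEK-293 cells, endogenous cell lines, or rat tissue membranes) with the listed radioligand.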
# U-937 = experiment: Displacement of [125I]TNF-alpha from TNF-alpha receptor in human U937 cells at 10^-5 M; type: cell-based; summary of the method: as §1
# Rattus norvegicus [2] = experiment: Anticonvulsant activity in rat assessed as protection against maximal electric shock-induced seizures at 30 mg/kg, ip measured after […]; type: functional, organism-based
# Rattus norvegicus [3] = experiment: Anticonvulsant activity in rat assessed as protection against maximal electric shock-induced seizures at 30 mg/kg, po measured after 0.5 hrs; type: functional, organism-based
# Summary of the method: (§2)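 Rats dosed ip or orally as 0.5% methylcellulose suspension; maximal electroshock at listed time. Protection = abolition of hindlimb tonic extension; 4 rats per group, scored protected/tested.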
# [4] = target: 5-hydroxytryptamine receptor 6 (Homo sapiens) (UniProt P50406); experiment: Displacement of [3H]LSD from human recombinant 5-HT6 receptor expressed in CHO cells at 10^-5 M; type: cell-based; summary of the method: as §1
# Rattus norvegicus [5] = experiment: Anticonvulsant activity in rat assessed as protection against maximal electric shock-induced seizures at 30 mg/kg, ip measured after 0.5 hrs; type: functional, organism-based; summary of the method: as §2
# [6] = target: 5-hydroxytryptamine receptor 3A (Homo sapiens) (UniProt P46098); experiment: Displacement of [3H]BRL43694 from human recombinant 5-HT3 receptor expressed in CHO cells at 10^-5 M; type: cell-based; summary of the method: as §1
# [7] = target: Muscarinic acetylcholine receptor M1 (Homo sapiens) (UniProt P11229); experiment: Displacement of [3H]pirenzepine from human recombinant muscarinic M1 receptor expressed in CHO cells at 10^-5 M; type: cell-based
# Summary of the method: (§3)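 Radioligand displacement screen with the test agent at a single 10^-5 M concentration; receptor source and radioligand per target as tabulated (recombinant human cell lines or rat cerebral cortex/urinary bladder).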
# [8] = target: Prostacyclin receptor (Homo sapiens) (UniProt P43119); experiment: Displacement of [3H]iloprost from human recombinant Prostanoid IP receptor expressed in HEK293 cells at 10^-5 M; type: cell-based; summary of the method: as §3
# Mus musculus [9] = experiment: Anticonvulsant activity in mouse assessed as protection against 6 Hz psychomotor seizure at 20 mg/kg, ip after 1 hr; type: functional, organism-based
# Summary of the method: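 Suspension in 0.5% methylcellulose given ip to mice; corneal stimulation with 0.2 ms monopolar rectangular pulses at 6 Hz for 3 s from a constant current device, mice restrained then released to observation cage. Protected if normal exploratory behaviour resumed within 10 s of stimulation. Scored as protected/tested, 4 mice per group.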
# [10] = AUC (0 to infinity) in CD1 mouse brain at 1 mg/kg, iv measured up to 240 mins by LC/ESI-MS/MS analysis; type: ADME, organism-based; set-up: dose 1 mg/kg, route intravenous, time infinity
# [11] = Ratio of drug level in brain to plasma in CD1 mouse at 12.92 mg/kg, ip administered as single dose measured after 120 mins by LC/ESI-MS/MS analysis; type: ADME, organism-based; details: brain and plasma, read-out: BPR
# [12] = Cmax in CD1 mouse brain at 12.92 mg/kg, ig measured up to 240 mins by LC/ESI-MS/MS analysis; type: ADME, organism-based; set-up: dose 12.92 mg/kg, route […]; details: po
# hERG (KCNH2) = hERG (KCNH2) (Homo sapiens, UniProt Q12809); experiment: Displacement of [3H]astemizole from human recombinant ERG expressed in HEK293 cells at 10^-4 M; type: cell-based; details: HEK293 cells that express human recombinant ERG, probe [3H]astemizole
# [13] = MRT in CD1 mouse brain at 1 mg/kg, iv measured up to 240 mins by LC/ESI-MS/MS analysis; type: ADME, organism-based
# Vibrio harveyi = experiment: Antimutagenic activity against Vibrio harveyi BB7M assessed as inhibition of NQNO-induced mutagenicity after 48 hrs; type: functional
# Summary of the method: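 V. harveyi cultures grown exponentially to A600 0.1 at 30 °C, exposed to test compound for 15 min, then to NQNO, and grown on to A600 0.3–0.4. 5 × 10⁶ cells plated on BOSS agar with neomycin (100, final). Neomycin-resistant colonies counted after 48 h at 30 °C. Result given as % inhibition of NQNO mutagenicity; three independent repeats.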
# Mus musculus [14] = experiment: Cmax in CD1 mouse plasma at 12.92 mg/kg, ip measured up to 240 mins by LC/ESI-MS/MS analysis; type: ADME, organism-based; set-up: dose 12.92 mg/kg, route intraperitoneal; details: in vivo, 4 h
# Mus musculus [15] = experiment: AUC (0 to infinity) in CD1 mouse plasma at 12.92 mg/kg, ig measured up to 240 mins by LC/ESI-MS/MS analysis; type: ADME, organism-based; set-up: dose 12.92 mg/kg, time infinity, route […]; details: in vivo, po, 4 h
# Mus musculus [16] = experiment: Neurotoxicity in mouse at 100 mg/kg, ip after 0.5 hrs by rotarod test; type: toxicity, organism-based; details: in vivo
# Summary of the method: (§4)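 Mice were dosed ip with compound suspended in 0.5% methylcellulose. Rotarod: a 1 in. knurled rod turning at 6 rpm. Neurotoxicity was scored as failure to stay on the rod for at least 1 min in each of three trials. Results are given as the number of animals affected out of the number tested.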
# [17] = MRT in CD1 mouse plasma at 1 mg/kg, iv measured up to 240 mins by LC/ESI-MS/MS analysis; type: ADME, organism-based
# Mus musculus [18] = experiment: Tmax in CD1 mouse plasma at 12.92 mg/kg, ip measured up to 240 mins by LC/ESI-MS/MS analysis; type: ADME, organism-based; details: in vivo, 4 h
# Rattus norvegicus [19] = experiment: Toxicity in pilocarpine-induced status epilepticus Sprague-Dawley rat model assessed as average weight change at 100 mg/kg, ip measured 24 hrs post first stage 3 seizure; type: organism-based; details: in vivo
# [20] = Ratio of drug level in brain to plasma in CD1 mouse at 12.92 mg/kg, ip administered as single dose measured after 240 mins by LC/ESI-MS/MS analysis; type: ADME, organism-based; details: brain and plasma, read-out: BPR
# [21] = Absolute bioavailability in CD1 mouse plasma at 12.92 mg/kg, ig measured up to 240 mins by LC/ESI-MS/MS analysis; type: ADME, organism-based; details: po
# Mus musculus [22] = experiment: Neurotoxicity in mouse at 30 mg/kg, ip after 0.5 hrs by rotarod test; type: toxicity, organism-based; details: in vivo; summary of the method: as §4
# in vitro = details: mouse, liver microsomes
# [23] = Absolute bioavailability in CD1 mouse plasma at 12.92 mg/kg, ip measured up to 240 mins by LC/ESI-MS/MS analysis; type: ADME, organism-based
# Mus musculus [24] = experiment: Half life in CD1 mouse plasma at 12.92 mg/kg, ig measured up to 240 mins by LC/ESI-MS/MS analysis; type: ADME, organism-based; details: in vivo, po, 4 h
# Mus musculus [25] = experiment: Cmax in CD1 mouse plasma at 12.92 mg/kg, ig measured up to 240 mins by LC/ESI-MS/MS analysis; type: ADME, organism-based; set-up: dose 12.92 mg/kg, route […]; details: in vivo, po, 4 h
# [26] = Ratio of drug level in brain to plasma in CD1 mouse at 1 mg/kg, iv administered as single dose measured after 30 mins by LC/ESI-MS/MS analysis; type: ADME, organism-based; details: brain and plasma, read-out: BPR
# Rattus norvegicus [27] = experiment: Anticonvulsant activity in pilocarpine-induced status epilepticus Sprague-Dawley rat model at 100 mg/kg, ip after 1 hr during post stage 3 seizure; type: functional, organism-based
# Summary of the method: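 Rats given pilocarpine 50 mg/kg ip and observed to first convulsive seizure (Racine stage 3–5, time zero); test drug then given ip in 0.5% methylcellulose. Efficacy = halting further stage 3–5 convulsive seizures; scored protected/tested, time after first stage 3 seizure.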
# Chain of Muscarinic acetylcholine receptor M1 (Homo sapiens) (P11229 whole entry): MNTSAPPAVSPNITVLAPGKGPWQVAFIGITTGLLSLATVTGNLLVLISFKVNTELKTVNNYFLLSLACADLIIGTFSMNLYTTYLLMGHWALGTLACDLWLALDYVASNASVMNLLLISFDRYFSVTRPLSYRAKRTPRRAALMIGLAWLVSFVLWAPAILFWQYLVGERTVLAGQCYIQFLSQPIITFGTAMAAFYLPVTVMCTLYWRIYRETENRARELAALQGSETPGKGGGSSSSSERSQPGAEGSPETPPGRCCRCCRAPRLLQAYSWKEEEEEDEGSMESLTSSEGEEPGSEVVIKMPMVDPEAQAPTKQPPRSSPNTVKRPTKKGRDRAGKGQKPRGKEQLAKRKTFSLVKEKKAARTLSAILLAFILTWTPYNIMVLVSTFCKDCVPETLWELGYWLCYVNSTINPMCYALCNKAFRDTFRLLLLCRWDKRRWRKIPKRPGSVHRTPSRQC
# Chain of 5-hydroxytryptamine receptor 6 (Homo sapiens) (P50406 whole entry): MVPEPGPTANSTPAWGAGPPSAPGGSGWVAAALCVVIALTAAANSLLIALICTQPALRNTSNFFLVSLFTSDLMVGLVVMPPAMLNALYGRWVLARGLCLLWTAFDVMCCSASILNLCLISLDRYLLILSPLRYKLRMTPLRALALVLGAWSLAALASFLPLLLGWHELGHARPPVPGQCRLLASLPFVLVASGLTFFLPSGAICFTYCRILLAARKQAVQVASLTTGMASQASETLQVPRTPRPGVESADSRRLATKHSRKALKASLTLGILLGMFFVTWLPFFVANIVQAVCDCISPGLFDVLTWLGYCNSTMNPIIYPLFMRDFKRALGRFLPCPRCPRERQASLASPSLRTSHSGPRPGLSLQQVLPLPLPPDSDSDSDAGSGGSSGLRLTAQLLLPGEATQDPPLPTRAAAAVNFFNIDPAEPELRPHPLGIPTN
# Chain of 5-hydroxytryptamine receptor 3A (Homo sapiens) (P46098 whole entry): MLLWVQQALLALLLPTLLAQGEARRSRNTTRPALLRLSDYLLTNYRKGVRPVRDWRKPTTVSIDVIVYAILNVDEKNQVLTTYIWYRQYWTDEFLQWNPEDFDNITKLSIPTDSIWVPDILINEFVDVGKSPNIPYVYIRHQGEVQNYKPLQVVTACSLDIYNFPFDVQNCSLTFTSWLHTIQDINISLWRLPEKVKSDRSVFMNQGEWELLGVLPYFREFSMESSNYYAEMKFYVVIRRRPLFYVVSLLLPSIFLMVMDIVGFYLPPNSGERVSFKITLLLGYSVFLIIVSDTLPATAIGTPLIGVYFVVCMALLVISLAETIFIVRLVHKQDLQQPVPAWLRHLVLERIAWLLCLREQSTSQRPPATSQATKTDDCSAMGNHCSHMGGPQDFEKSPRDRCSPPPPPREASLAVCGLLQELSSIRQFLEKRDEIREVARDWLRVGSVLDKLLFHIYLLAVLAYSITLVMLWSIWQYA
# Chain of Prostacyclin receptor (Homo sapiens) (P43119 whole entry): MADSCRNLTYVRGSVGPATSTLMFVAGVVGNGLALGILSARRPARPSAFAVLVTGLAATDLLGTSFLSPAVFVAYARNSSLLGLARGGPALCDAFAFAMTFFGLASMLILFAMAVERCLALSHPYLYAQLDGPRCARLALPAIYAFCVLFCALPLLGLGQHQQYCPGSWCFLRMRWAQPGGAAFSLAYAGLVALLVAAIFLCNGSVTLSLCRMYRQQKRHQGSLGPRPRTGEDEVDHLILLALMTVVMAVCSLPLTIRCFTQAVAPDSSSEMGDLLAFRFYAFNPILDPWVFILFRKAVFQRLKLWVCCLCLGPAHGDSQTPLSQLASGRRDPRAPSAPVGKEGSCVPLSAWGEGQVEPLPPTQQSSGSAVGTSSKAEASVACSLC
# Chain of hERG (KCNH2) (Q12809 whole entry): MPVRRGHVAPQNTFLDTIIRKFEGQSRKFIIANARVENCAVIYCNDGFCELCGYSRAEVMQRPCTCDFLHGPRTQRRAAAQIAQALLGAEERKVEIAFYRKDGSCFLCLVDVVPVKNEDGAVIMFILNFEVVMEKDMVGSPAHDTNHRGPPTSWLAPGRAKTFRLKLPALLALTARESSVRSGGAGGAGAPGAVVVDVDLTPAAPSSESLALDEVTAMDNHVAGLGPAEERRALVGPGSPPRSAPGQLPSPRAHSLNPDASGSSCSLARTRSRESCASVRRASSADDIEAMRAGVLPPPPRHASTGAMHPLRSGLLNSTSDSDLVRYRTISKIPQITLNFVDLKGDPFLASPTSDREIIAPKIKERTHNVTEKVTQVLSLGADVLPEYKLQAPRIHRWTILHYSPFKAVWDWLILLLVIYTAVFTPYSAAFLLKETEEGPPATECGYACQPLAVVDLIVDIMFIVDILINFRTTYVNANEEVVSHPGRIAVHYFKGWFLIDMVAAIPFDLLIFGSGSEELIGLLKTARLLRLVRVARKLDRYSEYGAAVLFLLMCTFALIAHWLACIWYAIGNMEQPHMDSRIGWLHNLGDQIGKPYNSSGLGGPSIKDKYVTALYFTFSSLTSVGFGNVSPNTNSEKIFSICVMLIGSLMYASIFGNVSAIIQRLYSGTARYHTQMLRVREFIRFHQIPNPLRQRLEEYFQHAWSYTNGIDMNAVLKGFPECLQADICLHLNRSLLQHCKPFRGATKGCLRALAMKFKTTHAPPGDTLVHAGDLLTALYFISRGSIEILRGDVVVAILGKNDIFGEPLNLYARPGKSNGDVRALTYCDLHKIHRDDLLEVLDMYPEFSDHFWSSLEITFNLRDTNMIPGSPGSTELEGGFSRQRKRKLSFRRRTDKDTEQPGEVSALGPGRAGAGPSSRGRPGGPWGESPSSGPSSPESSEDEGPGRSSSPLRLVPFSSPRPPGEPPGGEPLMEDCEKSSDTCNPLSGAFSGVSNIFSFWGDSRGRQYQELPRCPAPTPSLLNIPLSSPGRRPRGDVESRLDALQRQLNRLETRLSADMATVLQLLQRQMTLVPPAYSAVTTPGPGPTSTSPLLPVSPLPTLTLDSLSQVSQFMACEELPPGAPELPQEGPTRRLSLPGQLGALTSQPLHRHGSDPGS
structure (smiles),measurement,setting,value
Cc1cccc(C)c1OCCOCCN[C@@H](C)CO,inhibition,Rattus norvegicus [1],9.4%
same,inhibition,U-937,4.6%
same,Activity,Rattus norvegicus [2],Active
same,Activity,Rattus norvegicus [3],inactive
same,inhibition,[4],15.4%
same,Activity,Rattus norvegicus [5],Active
same,inhibition,[6],12.3%
same,inhibition,[7],22.8%
same,inhibition,[8],-6%
same,Activity,Mus musculus [9],inactive
Cc1cccc(C)c1OCCOCCN[C@H](C)CO.Cl,AUC(0-inf),[10],5150 ng·h/mL
same,Kp at 2 h,[11],2.86
same,Cmax,[12],1640 ng/mL
same,inhibition at 100 µM,hERG (KCNH2),3.6%
same,MRT,[13],50.1 min
same,inhibition (INH),Vibrio harveyi,69%
same,Cmax,Mus musculus [14],1190 ng/mL
same,AUC,Mus musculus [15],396 ng·h/mL
same,Activity,Mus musculus [16],Toxic
same,MRT,[17],55.6 min
same,Tmax,Mus musculus [18],5 min
same,Activity,Rattus norvegicus [19],17.5 g
same,Kp at 4 h,[20],1.94
same,bioavailability,[21],2.98%
same,Activity,Mus musculus [22],Non-toxic
same,half-life at 20 µM,in vitro,37 min
same,bioavailability,[23],6.78%
same,t1/2,Mus musculus [24],29.1 min
same,Cmax,Mus musculus [25],950 ng/mL
same,Kp at 0.5 h,[26],5.41
Cc1cccc(C)c1OCCOCCN[C@H](C)CO,inhibition,Rattus norvegicus [1],9.4%
same,inhibition,U-937,5.1%
same,Activity,Rattus norvegicus [27],inactive
same,inhibition,[4],6.7%
same,inhibition,[6],29.4%
same,inhibition,[7],6%
